From ChEMBL document CHEMBL1149771, “Antimicrobial studies of 2,4-dichloro-5-fluorophenyl containing oxadiazoles” (2008)
≈ marks a conversion by molar mass, not a printed value.

What was measured:
Assay type in all cases: functional
[1] = system: Aspergillus fumigatus; assay: Antifungal activity against Aspergillus fumigatus at 35 degC after 48 hrs
Procedure, shortened: (§1)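 Fungicidal endpoint (MFC). 0.1 ml from each broth-dilution tube was spread on agar plates and c.f.u. counted after 48 h at 35 °C. MFC was the lowest concentration killing 99.9% of the inoculum.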

[2] = system: Escherichia coli; assay: Antibacterial activity against Escherichia coli ATCC 25922 at 37 degC after 24 hrs by broth dilution method; conditions: ATCC 25922, 24 h
Procedure, shortened: (§2)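 Broth dilution MIC. Nutrient broth held two-fold serial dilutions of compound and was inoculated with about 5 × 10⁵ c.f.u. of actively dividing bacteria. Cultures ran 24 h at 37 °C, with growth checked visually and spectrophotometrically. MIC was the lowest concentration arresting growth. Ciprofloxacin was the standard.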

[3] = system: Candida albicans; assay: Antifungal activity against Candida albicans at 35 degC after 48 hrs by broth dilution method
Procedure, shortened: (§3)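 Fungal MIC by broth dilution. Two-fold serial dilutions of compound in nutrient broth were inoculated with about 1.6 × 10⁴–6 × 10⁴ c.f.u./ml. Incubation was 48 h at 35 °C. MIC was the lowest concentration arresting fungal growth.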

[4] = system: Klebsiella pneumoniae; assay: Antibacterial activity against Klebsiella pneumoniae ATCC 25922 at 37 degC after 24 hrs by broth dilution method; conditions: recultured, in the assay text read “Klebsiella pneumoniae (recultured)” for “Klebsiella pneumoniae ATCC 25922”; procedure, shortened: as §2
[5] = system: Talaromyces marneffei; assay: Antifungal activity against Penicillium marneffei at 35 degC after 48 hrs; procedure, shortened: as §1
[6] = system: Staphylococcus aureus; assay: Antibacterial activity against Staphylococcus aureus ATCC 25923 at 35 degC after 18 to 24 hrs
Procedure, shortened: (§4)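 Bactericidal endpoint (MBC) taken from the broth-dilution MIC tubes. 0.1 ml from each tube was spread on agar plates and c.f.u. counted after 18–24 h. MBC was the lowest concentration completely killing the bacteria.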

[7] = system: Staphylococcus aureus; assay: Antibacterial activity against Staphylococcus aureus ATCC 25923 at 37 degC after 24 hrs by disc diffusion method
Procedure, shortened: (§5)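 Disc diffusion on nutrient agar. Plates were spread with 1–2 × […] c.f.u./ml inoculum (0.5 McFarland). Sterile 6.25 mm filter-paper discs were soaked in a known concentration of compound and placed on the agar. Plates were inverted and incubated 24 h at 37 °C. Inhibition zones (mm) were read against solvent and growth controls, with ciprofloxacin as reference.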

[8] = system: Candida albicans; assay: Antifungal activity against Candida albicans at 35 degC after 48 hrs; procedure, shortened: as §1
[9] = system: Klebsiella pneumoniae; assay: Antibacterial activity against Klebsiella pneumoniae ATCC 25922 at 37 degC after 24 hrs by disc diffusion method; procedure, shortened: as §5
[10] = system: Trichophyton mentagrophytes; assay: Antifungal activity against Trichophyton mentagrophytes at 37 degC after 3 to 4 days by agar dilution method; conditions: in the assay text read “agar diffusion method” for “agar dilution method”
Procedure, shortened: (§6)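 Agar well diffusion for fungi, compounds in DMSO. Sabouraud agar was adjusted to pH 5.7 and lawned with a saline spore suspension (a loopful in 3 ml). Plates were dried 1 h at 37 °C, then wells were punched. Incubation was 3–4 days at 37 °C, with controls in triplicate. Inhibition zones were measured against controls, with griseofulvin as standard.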

[11] = system: Klebsiella pneumoniae; assay: Antibacterial activity against Klebsiella pneumoniae ATCC 25922 at 35 degC after 18 to 24 hrs; conditions: recultured, in the assay text read “Klebsiella pneumoniae (recultured)” for “Klebsiella pneumoniae ATCC 25922”; procedure, shortened: as §4
[12] = system: Staphylococcus aureus; assay: Antibacterial activity against Staphylococcus aureus ATCC 25923 at 37 degC after 24 hrs by broth dilution method; conditions: ATCC 25923, 24 h; procedure, shortened: as §2
[13] = system: Talaromyces marneffei; assay: Antifungal activity against Penicillium marneffei at 35 degC after 48 hrs by broth dilution method; procedure, shortened: as §3
[14] = system: Aspergillus fumigatus; assay: Antifungal activity against Aspergillus fumigatus at 37 degC after 3 to 4 days by agar […] method; procedure, shortened: as §6
[15] = system: Trichophyton mentagrophytes; assay: Antifungal activity against Trichophyton mentagrophytes at 35 degC after 48 hrs; procedure, shortened: as §1
[16] = system: Talaromyces marneffei; assay: Antifungal activity against Penicillium marneffei at 37 degC after 3 to 4 days by agar […] method; procedure, shortened: as §6
[17] = system: Pseudomonas aeruginosa; assay: Antibacterial activity against Pseudomonas aeruginosa ATCC 27853 at 37 degC after 24 hrs by broth dilution method; conditions: ATCC 27853, 24 h; procedure, shortened: as §2
[18] = system: Candida albicans; assay: Antifungal activity against Candida albicans at 37 degC after 3 to 4 days by agar dilution method; procedure, shortened: as §6
[19] = system: Aspergillus fumigatus; assay: Antifungal activity against Aspergillus fumigatus at 35 degC after 48 hrs by broth dilution method; procedure, shortened: as §3
[20] = system: Escherichia coli; assay: Antibacterial activity against Escherichia coli ATCC 25922 at 37 degC after 24 hrs by disc diffusion method; procedure, shortened: as §5
[21] = system: Trichophyton mentagrophytes; assay: Antifungal activity against Trichophyton mentagrophytes at 35 degC after 48 hrs by broth dilution method; procedure, shortened: as §3
[22] = system: Pseudomonas aeruginosa; assay: Antibacterial activity against Pseudomonas aeruginosa ATCC 27853 at 35 degC after 18 to 24 hrs; procedure, shortened: as §4
[23] = system: Escherichia coli; assay: Antibacterial activity against Escherichia coli ATCC 25922 at 35 degC after 18 to 24 hrs; procedure, shortened: as §4
[24] = system: Pseudomonas aeruginosa; assay: Antibacterial activity against Pseudomonas aeruginosa ATCC 27853 at 37 degC after 24 hrs by disc diffusion method; procedure, shortened: as §5

Row | SMILES | MFC [1] | MIC [2] | MIC [3] | MIC [4] | MFC [5] | MBC [6] | inhibition zone (IZ) [7] | MFC [8] | inhibition zone (IZ) [10] | MBC [11] | MIC [12] | MIC [13] | MFC [15] | inhibition zone (IZ) [16] | MIC [17] | MIC [19] | inhibition zone (IZ) [20] | MIC [21] | MBC [22] | MBC [23] | further results
1 | Cc1ccc(OCc2nnc(-c3cc(-c4cc(F)c(Cl)cc4Cl)nc4ccccc34)o2)cc1 | > 100 µg/mL | 25 µg/mL (≈ 52 µM) | > 100 µg/mL | 12.5 µg/mL (≈ 26 µM) | 25 µg/mL (≈ 52 µM) | 100 µg/mL (≈ 208 µM) | 15 mm | > 100 µg/mL | 17 mm | 25 µg/mL (≈ 52 µM) | 12.5 µg/mL (≈ 26 µM) | 12.5 µg/mL (≈ 26 µM) | 6.25 µg/mL (≈ 13 µM) | 15 mm | 25 µg/mL (≈ 52 µM) | > 100 µg/mL | 10 mm | 6.25 µg/mL (≈ 13 µM) | 50 µg/mL (≈ 104 µM) | 50 µg/mL (≈ 104 µM) | inhibition zone (IZ) [9]: 15 mm; Activity [14]: >100 µg/mL; Activity ([18]; in the assay text read “agar diffusion method” for “agar dilution method”): >100 µg/mL; inhibition zone (IZ) [24]: 8 mm
2 | Fc1cc(-c2cc(-c3nnc(COc4ccc(Cl)cc4Cl)o3)c3ccccc3n2)c(Cl)cc1Cl | 12.5 µg/mL (≈ 23.4 µM) | 6.25 µg/mL (≈ 11.7 µM) | 6.25 µg/mL (≈ 11.7 µM) | 12.5 µg/mL (≈ 23.4 µM) | 6.25 µg/mL (≈ 11.7 µM) | 6.25 µg/mL (≈ 11.7 µM) | 20 mm | 6.25 µg/mL (≈ 11.7 µM) | 21 mm | 12.5 µg/mL (≈ 23.4 µM) | 6.25 µg/mL (≈ 11.7 µM) | 6.25 µg/mL (≈ 11.7 µM) | 25 µg/mL (≈ 46.7 µM) | 19 mm | 6.25 µg/mL (≈ 11.7 µM) | 6.25 µg/mL (≈ 11.7 µM) | 26 mm | 6.25 µg/mL (≈ 11.7 µM) | 12.5 µg/mL (≈ 23.4 µM) | 12.5 µg/mL (≈ 23.4 µM) | inhibition zone (IZ) [9]: 17 mm; inhibition zone (IZ) [14]: 27 mm; inhibition zone (IZ) [18]: 29 mm; inhibition zone (IZ) [24]: 30 mm
3 | Cc1ccccc1OCc1nnc(-c2cc(-c3cc(F)c(Cl)cc3Cl)nc3ccccc23)o1 | > 100 µg/mL | 12.5 µg/mL (≈ 26 µM) | 6.25 µg/mL (≈ 13 µM) | > 100 µg/mL | > 100 µg/mL | 25 µg/mL (≈ 52 µM) | 12 mm | 25 µg/mL (≈ 52 µM) | 18 mm | > 100 µg/mL | 12.5 µg/mL (≈ 26 µM) | > 100 µg/mL | 12.5 µg/mL (≈ 26 µM) |  | > 100 µg/mL | > 100 µg/mL | 12 mm | 6.25 µg/mL (≈ 13 µM) | > 100 µg/mL | 25 µg/mL (≈ 52 µM) | Activity [9]: >100 µg/mL; Activity [14]: >100 µg/mL; Activity [16]: >100 µg/mL; inhibition zone (IZ) [18]: 25 mm; Activity [24]: >100 µg/mL
4 | Fc1cc(-c2cc(-c3nnc(COc4ccccc4Cl)o3)c3ccccc3n2)c(Cl)cc1Cl | > 100 µg/mL | 6.25 µg/mL (≈ 12.5 µM) | 6.25 µg/mL (≈ 12.5 µM) | 25 µg/mL (≈ 49.9 µM) | 25 µg/mL (≈ 49.9 µM) | > 100 µg/mL |  | 12.5 µg/mL (≈ 25 µM) |  | 100 µg/mL (≈ 200 µM) | > 100 µg/mL | 12.5 µg/mL (≈ 25 µM) | > 100 µg/mL | 12 mm | 25 µg/mL (≈ 49.9 µM) | > 100 µg/mL | 20 mm | > 100 µg/mL | 50 µg/mL (≈ 99.9 µM) | 50 µg/mL (≈ 99.9 µM) | Activity [7]: >100 µg/mL; Activity [9]: >100 µg/mL; Activity [10]: >100 µg/mL; Activity [14]: >100 µg/mL; inhibition zone (IZ) [18]: 20 mm; inhibition zone (IZ) [24]: 22 mm
5 | O=C(O)c1cn(C2CC2)c2cc(N3CCNCC3)c(F)cc2c1=O [CIPROFLOXACIN] |  |  |  | 12.5 µg/mL (≈ 37.7 µM) |  | 12.5 µg/mL (≈ 37.7 µM) | 22 mm |  |  | 12.5 µg/mL (≈ 37.7 µM) |  |  |  |  |  |  | 27 mm |  | 12.5 µg/mL (≈ 37.7 µM) | 12.5 µg/mL (≈ 37.7 µM) | inhibition zone (IZ) [9]: 19 mm; inhibition zone (IZ) [24]: 32 mm
6 | COC1=CC(=O)C[C@@H](C)[C@]12Oc1c(Cl)c(OC)cc(OC)c1C2=O [GRISEOFULVIN] | 12.5 µg/mL (≈ 35.4 µM) |  | 6.25 µg/mL (≈ 17.7 µM) |  | 12.5 µg/mL (≈ 35.4 µM) |  |  | 12.5 µg/mL (≈ 35.4 µM) | 24 mm |  |  | 6.25 µg/mL (≈ 17.7 µM) | 12.5 µg/mL (≈ 35.4 µM) | 20 mm |  | 6.25 µg/mL (≈ 17.7 µM) |  | 6.25 µg/mL (≈ 17.7 µM) |  |  | inhibition zone (IZ) [14]: 27 mm; inhibition zone (IZ) [18]: 30 mm
